This excerpt belongs to a sample that is enriched for hits.
GASC1 inh – inhibitors of human demethylase GASC-1 KDM4C | GST-KDM4C 2-372, H3K9me3 peptide, LANCE TR-FRET | inhibition, % at 12.5 µM | actives 0.15% (n = 96,000);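 active means mean replicate inhibition above about 25%, with at least 55% of replicates also reaching it, limit read from the data, passing the limit was not always enough; inconclusive means only one of those two conditions met; inactive means neither condition met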
Target sequence (Q9H3R0 2-372 limits assumed): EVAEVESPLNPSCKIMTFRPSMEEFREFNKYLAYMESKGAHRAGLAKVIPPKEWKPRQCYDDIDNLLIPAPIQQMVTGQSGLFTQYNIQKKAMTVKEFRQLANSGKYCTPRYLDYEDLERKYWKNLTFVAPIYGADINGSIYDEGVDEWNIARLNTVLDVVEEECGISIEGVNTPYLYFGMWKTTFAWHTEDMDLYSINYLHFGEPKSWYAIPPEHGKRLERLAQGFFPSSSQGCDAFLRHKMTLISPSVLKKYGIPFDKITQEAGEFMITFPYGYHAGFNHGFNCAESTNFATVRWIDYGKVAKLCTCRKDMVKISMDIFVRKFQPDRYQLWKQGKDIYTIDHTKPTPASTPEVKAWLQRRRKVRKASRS
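Material: GST-tagged GASC-1 (JMJD2C) catalytic fragment, aa 2-372 / Quantity: enzyme final amount 10 nM / Medium: HEPES buffer, pH 7.5, plus ascorbate / Doses: one test concentration per compound / Incubation: 30 min reaction, 60 min detection, RT / Measured by: LANCE TR-FRET / Read-out: inhibition from TR-FRET ratio decrease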
IDH1 R132H inh – blocks human IDH1 R132H reductase activity; O75874; diaphorase/resazurin fluorescence, 60 min; inhibition, % at 10 µM; actives 0.18% (n = 70,000); in the data active means inhibition above about 34%; inconclusive means no clear call, values can overlap the other calls; inactive means below about 11%
Target sequence (O75874 whole entry R132H): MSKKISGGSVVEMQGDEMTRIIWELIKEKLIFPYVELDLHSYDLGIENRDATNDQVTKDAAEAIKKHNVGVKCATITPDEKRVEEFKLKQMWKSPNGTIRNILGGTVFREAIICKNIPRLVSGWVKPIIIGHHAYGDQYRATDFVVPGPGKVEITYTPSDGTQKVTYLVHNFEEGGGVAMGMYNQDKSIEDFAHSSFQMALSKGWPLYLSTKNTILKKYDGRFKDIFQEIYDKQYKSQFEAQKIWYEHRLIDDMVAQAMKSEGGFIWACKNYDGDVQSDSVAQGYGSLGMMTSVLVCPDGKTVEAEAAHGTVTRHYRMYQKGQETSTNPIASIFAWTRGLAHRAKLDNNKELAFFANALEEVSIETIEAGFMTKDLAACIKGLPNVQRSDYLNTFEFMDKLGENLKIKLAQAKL
T cruzi growth-1 – T. cruzi proliferation inhibition; inhibition, % at 8.34 µM; actives 5.9% (n = 77,000); T. cruzi beta-gal in NIH3T3, GalScreen luminescence, 90 h;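 active means mean inhibition above about 93%, with at least 55% of replicates each passing it, limit read from the data, passing the limit was not always enough; inconclusive means only one of those two conditions holds; inactive means neither condition holds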
T cruzi growth-2 – blocks T. cruzi growth in NIH3T3 host cells; shares compounds with T cruzi growth-1; T. cruzi beta-gal in NIH3T3, GalScreen luminescence, 90 h; inhibition, % at 8.35 µM; actives 72% (n = 5,600);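 active means mean replicate inhibition above about 95% and at least 55% of replicates individually reaching it, limit read from the data; inconclusive means only one of the two criteria is met; inactive means neither criterion is met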
T cruzi growth-3 – inhibitors of T. cruzi proliferation | shares compounds with T cruzi growth-1 | T. cruzi beta-gal in NIH3T3, GalScreen luminescence, 90 h | inhibition, % at 2.09 µM | actives 21% (n = 5,600) | AID 651740;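 active means mean inhibition above about 95%, with at least 55% of replicates also reaching it, limit read from the data; inconclusive means meets just one of the two conditions; inactive means meets neither condition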
3T3 cytotox – kills mouse NIH/3T3 fibroblasts | shares compounds with T cruzi growth-1 | NIH/3T3 viability, CellTiter-Glo ATP luminescence, 90 h | cytotoxicity (signal decrease), % at 8.35 µM | actives 14% (n = 5,600) | AID 651742;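 active means mean signal decrease across replicates above about 35% based on untreated-well scatter, with enough replicates individually passing, limit read from the data; inconclusive means no rule stated though some were filed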
NIH3T3 tox 2 – kills mouse NIH/3T3 fibroblasts | NIH/3T3 viability, CellTiter-Glo ATP luminescence, 90 h | AID 651744 | shares compounds with T cruzi growth-1 | inhibition, % at 24.9 µM | actives 56% (n = 5,600);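 active means mean loss of cell viability signal at or above a set limit, and enough replicates individually reaching it; inconclusive means meets only the mean limit or only the replicate share; inactive means meets neither condition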
Large screens that a line does not name were inactive (follow-up assays come after a bar, where shown); ! = repeats disagree.

COc1ccc(NC(=O)N2CCCCN3[C@H](CO)[C@H](c4ccc(C#Cc5ccccc5)cc4)[C@@H]3C2)cc1	none (no result: GASC1 inh, IDH1 R132H inh)
O=C(Nc1cc(F)ccc1F)N1CCCCN2[C@H](C1)[C@@H](c1ccc(-c3cncnc3)cc1)[C@@H]2CO	T cruzi growth-1 105 (no result: IDH1 R132H inh) | T cruzi growth-2 inactive | T cruzi growth-3 inactive | 3T3 cytotox inactive | NIH3T3 tox 2 inactive
C[C@@H]1CN([C@@H](C)CO)C(=O)Cc2cc(NS(=O)(=O)c3ccc(F)cc3)ccc2O[C@@H]1CN(C)S(=O)(=O)c1ccc(F)cc1	none
C[C@@H]1CN([C@H](C)CO)C(=O)c2cc(N(C)C)ccc2O[C@@H](C)CCCCO[C@H]1CN(C)Cc1ccc(C(F)(F)F)cc1	T cruzi growth-1 119.9 (no result: IDH1 R132H inh) | T cruzi growth-2 98.6 | T cruzi growth-3 113.4 | 3T3 cytotox inactive | NIH3T3 tox 2 106.0
C[C@@H]1CCCCO[C@H](CN(C)CC2CCCCC2)[C@@H](C)CN([C@H](C)CO)C(=O)c2cc(NC(=O)Nc3ccccc3)ccc2O1	T cruzi growth-1 109 (no result: IDH1 R132H inh) | T cruzi growth-2 112 | T cruzi growth-3 inactive | 3T3 cytotox inactive | NIH3T3 tox 2 95
O=C(Nc1ccccc1)N1CCCCN2[C@H](CO)[C@@H](c3ccc(Br)cc3)[C@H]2C1	none (no result: IDH1 R132H inh)
CCCNC(=O)N1[C@H](CO)[C@H](c2ccccc2)[C@@H]1CNC(=O)c1cccc(F)c1	T cruzi growth-1 98 (no result: IDH1 R132H inh) | T cruzi growth-2 inactive | T cruzi growth-3 inactive | 3T3 cytotox inactive | NIH3T3 tox 2 inactive
C=CC(C)(O)CC/C=C(\C)C(=O)OCC1CCC2C(C(=O)O)=COC(OC3OC(CO)C(O)C(O)C3O)C12 (configuration not stated)	none (no result: GASC1 inh, T cruzi growth-1)
COc1cc(NS(=O)(=O)c2c(C)oc3c(F)c(F)c(F)c(F)c23)cc(OC)c1OC	none (no result: GASC1 inh, T cruzi growth-1)
COc1ccccc1-c1ccccc1[C@H]1[C@@H](C#N)N(C(=O)C2CCOCC2)[C@@H]1CO	none (no result: IDH1 R132H inh, T cruzi growth-1)
CN(C)CC#Cc1ccc([C@@H]2[C@H]3CN(C(=O)Nc4ccccc4F)CCCCN3[C@H]2CO)cc1	none (no result: IDH1 R132H inh)
C[C@H]1CN([C@@H](C)CO)C(=O)Cc2cc(NC(=O)C3CC3)ccc2O[C@@H]1CN(C)Cc1ccc(Cl)c(Cl)c1	none
Cc1cccc(-c2ccc([C@H]3[C@@H](CO)N4CCCCN(C(=O)c5ccc6c(c5)OCO6)C[C@@H]34)cc2)c1	T cruzi growth-1 inconclusive (no result: IDH1 R132H inh) | T cruzi growth-2 110.8 | T cruzi growth-3 99.1 | 3T3 cytotox inconclusive | NIH3T3 tox 2 90.2
C[C@@H](O)C#Cc1ccc([C@H]2[C@H](CO)N3CCCCN(S(=O)(=O)c4ccccc4)C[C@@H]23)cc1	T cruzi growth-1 105 (no result: IDH1 R132H inh) | T cruzi growth-2 inactive | T cruzi growth-3 inactive | 3T3 cytotox inactive | NIH3T3 tox 2 inactive
O=C(C[C@H]1CC[C@@H]2[C@H](COC[C@H](O)CN2Cc2ccccc2)O1)N1CCOCC1	T cruzi growth-1 123 (no result: IDH1 R132H inh) | T cruzi growth-2 inactive | T cruzi growth-3 inactive | 3T3 cytotox inactive | NIH3T3 tox 2 inactive
C[C@H](O)C#Cc1ccc2c(c1)O[C@H](CN(C)Cc1ccccc1)[C@@H](C)CN([C@H](C)CO)S2(=O)=O	none (no result: GASC1 inh, IDH1 R132H inh)
C[C@@H]1CCCCO[C@H](CN(C)C(=O)Nc2ccc(F)cc2)[C@@H](C)CN([C@@H](C)CO)C(=O)c2cc(NC(=O)Nc3ccc(C(F)(F)F)cc3)ccc2O1	none (no result: IDH1 R132H inh)
COc1ccc(S(=O)(=O)Nc2ccc3c(c2)C(=O)N([C@H](C)CO)C[C@H](C)[C@@H](CN(C)S(=O)(=O)c2ccc(OC)cc2)OCCCC[C@H](C)O3)cc1	T cruzi growth-1 inconclusive (no result: IDH1 R132H inh) | T cruzi growth-2 111 | T cruzi growth-3 inactive | 3T3 cytotox inactive | NIH3T3 tox 2 inactive
CC1=C(C(=O)Nc2ccc(Cl)cc2)C(c2cccnc2)n2ncnc2N1 (configuration not stated)	none (no result: GASC1 inh, T cruzi growth-1)
O=C(C[C@H]1CC[C@H]2[C@@H](COC[C@H](O)CN2C(=O)Nc2ccc(F)cc2)O1)NCC1CC1	none (no result: IDH1 R132H inh, T cruzi growth-1)
N#C[C@@H]1[C@H](c2ccc(C#Cc3ccc(F)cc3)cc2)[C@@H](CO)N1C(=O)C1CCC1	none (no result: IDH1 R132H inh)
CC1CC2(CC(C)(C(=O)CSc3n[nH]c(-c4ccccc4Cl)n3)OC2=O)C(=O)O1 (configuration not stated)	none (no result: GASC1 inh, T cruzi growth-1)
CN(C)CC#Cc1ccc([C@@H]2[C@H]3CN(C(=O)Nc4cc(F)ccc4F)CCCCN3[C@H]2CO)cc1	T cruzi growth-1 117.0 (no result: IDH1 R132H inh) | T cruzi growth-2 inactive | T cruzi growth-3 inactive | 3T3 cytotox inconclusive | NIH3T3 tox 2 103.3
C[C@@H]1CN([C@@H](C)CO)S(=O)(=O)c2ccc(C#CCN(C)C)cc2O[C@@H]1CN(C)Cc1ccc(F)cc1	none
COc1ccc(S(=O)(=O)N(C)C[C@@H]2OCCCC[C@@H](C)Oc3ccc(NC(=O)Nc4ccccc4)cc3C(=O)N([C@H](C)CO)C[C@@H]2C)cc1	none (no result: IDH1 R132H inh)
C[C@@H]1CCCCO[C@H](CN(C)C)[C@H](C)CN([C@@H](C)CO)C(=O)c2cc(NS(C)(=O)=O)ccc2O1	none
COc1ccc(NC(=O)Nc2ccc3c(c2)C(=O)N([C@H](C)CO)C[C@H](C)[C@@H](CN(C)C(=O)Cc2ccccc2)OCCCC[C@H](C)O3)cc1	none
CC(C)CC#Cc1ccc2c(c1)O[C@H](CN(C)C(=O)NC1CCCC1)[C@@H](C)CN([C@H](C)CO)S2(=O)=O	none
C[C@@H]1CN([C@@H](C)CO)C(=O)Cc2cc(NC(=O)C3CCCCC3)ccc2O[C@@H]1CN(C)Cc1ccc(Cl)c(Cl)c1	none
CNC[C@H]1Oc2c(NC(=O)c3ccncc3)cccc2C(=O)N([C@H](C)CO)C[C@@H]1C	none
CCCNC(=O)N1C[C@H]2[C@@H](c3ccccc31)[C@H](CO)N2C(=O)c1ccncc1	none (no result: IDH1 R132H inh)
C[C@H](CO)N1C[C@H](C)[C@@H](CN(C)C(=O)c2ccc3ccn(C)c3c2)OCc2cnnn2CCCC1=O	T cruzi growth-1 117.1! (no result: IDH1 R132H inh) | T cruzi growth-2 inactive | T cruzi growth-3 inactive | 3T3 cytotox inactive | NIH3T3 tox 2 inactive
Cc1ccccc1S(=O)(=O)N1[C@@H]2CNC[C@H]1C2c1ccc(-c2cccc(C(=O)N(C)C)c2)cc1 (some centres not stated)	none (no result: IDH1 R132H inh, T cruzi growth-1)
COc1cccc(C#Cc2ccc3c(c2)O[C@H](CN(C)C(C)=O)[C@H](C)CN([C@@H](C)CO)S3(=O)=O)c1	none
C[C@@H]1CN([C@@H](C)CO)C(=O)c2cc(NS(=O)(=O)c3ccc(Cl)cc3)ccc2O[C@@H](C)CCCCO[C@H]1CN(C)C(=O)Nc1cccc2ccccc12	T cruzi growth-1 96 | T cruzi growth-2 107 | T cruzi growth-3 102 | 3T3 cytotox inactive | NIH3T3 tox 2 inactive
O=C(Nc1ccc(I)cc1C(=O)N1CCN(CCO)CC1)c1ccccc1Cl	none (no result: GASC1 inh, T cruzi growth-1)

Compound activity (PubChem)
